Bioassay records (PubChem)
Compounds with a hit are over-represented: about 1.1% of the library has one in this group of screens.
DSG3 Ab inh: inhibitors of pemphigus antibody binding to human desmoglein-3. DSG3-coupled beads, scFv-anti-DSG3-GFP binding, flow cytometry; stronger effect = lower value. binding (percent of control), % at 10 µM. hit rate 0.48% among 310,000. AID 588358;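 active = binding more than 3 SD below its plate's average and above zero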
Target sequence (P32926 whole entry, looked up): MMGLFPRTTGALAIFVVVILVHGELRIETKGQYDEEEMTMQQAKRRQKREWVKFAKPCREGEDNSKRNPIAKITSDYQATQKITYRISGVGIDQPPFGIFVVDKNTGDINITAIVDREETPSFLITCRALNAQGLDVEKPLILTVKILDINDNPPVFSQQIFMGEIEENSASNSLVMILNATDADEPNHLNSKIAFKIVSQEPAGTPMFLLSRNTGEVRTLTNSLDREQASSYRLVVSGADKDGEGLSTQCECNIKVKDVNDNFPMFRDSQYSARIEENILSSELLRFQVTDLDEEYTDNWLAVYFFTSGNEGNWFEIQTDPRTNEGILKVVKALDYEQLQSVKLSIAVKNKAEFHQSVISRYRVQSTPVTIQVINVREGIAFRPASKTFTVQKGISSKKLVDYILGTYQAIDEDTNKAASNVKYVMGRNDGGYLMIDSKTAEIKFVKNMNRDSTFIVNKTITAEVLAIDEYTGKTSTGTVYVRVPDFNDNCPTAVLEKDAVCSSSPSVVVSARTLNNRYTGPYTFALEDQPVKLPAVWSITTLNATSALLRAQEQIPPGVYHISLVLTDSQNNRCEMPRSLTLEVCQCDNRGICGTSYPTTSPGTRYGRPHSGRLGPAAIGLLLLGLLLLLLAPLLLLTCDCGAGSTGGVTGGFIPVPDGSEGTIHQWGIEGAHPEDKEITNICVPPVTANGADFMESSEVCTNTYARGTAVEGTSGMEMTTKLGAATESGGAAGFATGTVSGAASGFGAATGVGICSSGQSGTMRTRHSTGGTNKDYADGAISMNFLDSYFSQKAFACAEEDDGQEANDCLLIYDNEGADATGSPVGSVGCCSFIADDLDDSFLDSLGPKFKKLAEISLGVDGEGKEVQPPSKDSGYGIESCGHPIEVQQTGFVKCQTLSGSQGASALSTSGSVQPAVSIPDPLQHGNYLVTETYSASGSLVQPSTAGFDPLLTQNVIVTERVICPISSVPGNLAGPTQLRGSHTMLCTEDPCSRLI
Avidin bead fluor: avidin bead compound fluorescence profile; Avidin beads, compound fluorescence 488/530 nm, flow cytometry; stronger effect = higher value; fluorescence (KMESF) at 10 µM; hit rate 0.38% among 220,000; AID 1775; in the data active = fluorescence above about 47
GSH fluor: GSH bead compound fluorescence profile; GSH beads flow cytometry, compound fluorescence 488/530 nm; stronger effect = higher value; fluorescence (KMESF) at 10 µM; hit rate 0.25% among 190,000; AID 1776; in the data active = fluorescence above about 89;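 note: glutathione beads carrying GST-tagged Bcl family fusion proteins plus one bare bead set; values are compound well signal with DMSO vehicle wells as background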
Arr AP2 block: inhibitors of human beta-arrestin and AP2 interaction | FITC-arrestin peptide / GST-AP2 beads, flow cytometry; AP2 beta2 appendage carries R879A mutation | inhibition, % at 10 µM | hit rate 0.31% among 340,000;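 active = inhibition above a set limit, near 3 SD of compounds lacking own fluorescence, cut at about 54% in these data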;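 note: plate controls were DMSO wells for no effect and 5 µM unlabelled arrestin peptide for full effect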
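System: GST-AP2 R879A glutathione beads. Medium: PBS with 0.05% Tween 20 and 0.1% BSA. Also added: FITC-arrestin peptide, 50 nM. Incubation: 12 min plus 1 h, RT. Measured by: high-throughput flow cytometry of beads, ex 488, em 535 nm. Evaluation: percent drop in bead-associated FITC signal.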
Arr-AP2 CP1: blocks beta-arrestin peptide binding to human AP2. inhibition, % at 10 µM. shares compounds with Arr AP2 block. hit rate 2% among 1,300. AID 504908. GST-AP2 beads, FITC arrestin peptide binding, flow cytometry; GST-fused beta2-adaptin appendage, R879A mutant;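 active = inhibition above a set limit, roughly 3 SD of non-fluorescent compound noise, cut at about 38% in these data; inactive = inhibition at or below that limit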;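 note: loss of bead fluorescence from 50 nM FITC arrestin peptide bound to appendage; 0% = negative control wells and 100% = excess unlabelled arrestin peptide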
GST-FITC bead: disrupts GST binding to glutathione beads, arrestin-AP2 artifact; shares compounds with Arr AP2 block; GST-fluorescein binding to GSH beads, fluorescence, counter-screen; inhibition, % at 10 µM; hit rate 2% among 1,300; AID 588338;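 active = inhibition above 50%, about 3 SD of the inhibition seen with non-fluorescent compounds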;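 note: fluorescein maleimide labelled GST captured on 4 micron glutathione beads; higher means more loss of bead fluorescence from quenching or blocked binding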
Active calls of the source: *; u = inconclusive; x = no result shown.

SMILES	DSG3 Ab inh	Avidin bead fluor	GSH fluor	Arr AP2 block	Arr-AP2 CP1	GST-FITC bead
COc1ccccc1CN1CC(C(=O)NCc2ccc(C)c(F)c2)CCC1=O (stereo not given)	x	x	x	22	-8	-2
CCOC(=O)C1=C(COC(=O)CCc2ccc(CC)cc2)NC(=O)NC1C (stereo not given)	110	x	x	-8	-1	1
CNC(=S)N/N=C/c1c(C)nn(-c2ccccc2)c1Cl	102	14	22	-5	x	x
CN1C(=O)C(=O)/C(=C(/O)c2ccc(Br)cc2)C1c1cccc([N+](=O)[O-])c1 (stereo not given)	114	x	x	20	x	x
Cc1ccccc1CC(=O)Nc1ccc2c(c1)CCC2	100	x	x	60*	-2	-1
CCOc1ncccc1C(=O)Nc1cc(S(=O)(=O)N2CCOCC2)ccc1OCC(F)(F)F	86	x	x	29	1	9
COC(=O)Cc1ccc(NC(=S)N2CCCCC2C)cc1 (stereo not given)	105	10	14	57*	-10	3
Cc1ccc(CN(C(=O)c2ccccc2C)C2CCS(=O)(=O)C2)o1 (stereo not given)	x	x	x	56*	3	7
Cc1cnc(C(=O)Nc2ccc(N3CCCCC3)cc2)cn1	103	13	8	2	x	x
C=C(C)[C@@H]1CC=C(CN2CCN(Cc3ccccc3)CC2)CC1	97	x	x	60*	-4	2
COc1ccccc1C(=O)NC(=O)COC(=O)c1nc2nc(C)cc(C)n2n1	97	x	x	60*	4	-7
COc1ccc(N(C(=O)C2COc3ccccc3O2)C(C(=O)NC2CCCCC2)c2ccccc2)cc1OC (stereo not given)	98	17	15	2	x	x
O=C(COC(=O)Cc1ccc(Cl)cc1Cl)NC1CC1	84	x	x	-6	x	x
CN(C)CCCNc1cc(C(C)(C)C)nc2c(-c3ccccc3)cnn12	120	6	x	-5	x	x
CC(C)(C)N(Cc1ccccc1)C(=O)CSc1ncn[nH]1	101	x	x	33	x	x
COc1ccc(NC(=O)CCCn2c(=O)[nH]c3ccccc3c2=O)cc1	101	36	14	9	-14	-6
COC(=O)Cc1ccc(NC(=S)N2CCN(C)CC2)cc1	86	7	13	-4	x	x
CN1CCN(c2ccc(NC(=O)c3ccc4c(c3)OCCO4)cc2)CC1	90	9	16	-1	x	x
Cc1ccc(CNC(=O)C2CCC(=O)N2Cc2ccc(C)cc2)cc1 (stereo not given)	95	x	x	-22	x	x
CCOC(=O)C1CCCN(C(=O)/C=C/c2ccc(Cl)cc2)C1 (stereo not given)	96	4	21	-9	x	x
COCCN1CC(CNC(=O)c2cc(COc3ccccc3SC)on2)CC1=O (stereo not given)	113	x	x	-9	x	x
CCOC(=O)C1=C(COC(=O)COc2ccccc2C(C)C)NC(=O)NC1C (stereo not given)	99	x	x	61*	12	1
COc1ccc(NC(=O)CCC(=O)N(Cc2ccc(OC)c(OC)c2)c2nccs2)c(OC)c1	111	8	13	56*	-1	-3
COC(=O)C(N)Cc1ccc(O)c(O)c1 (stereo not given)	99	5	10	81*	9	-7
O=C(O)CCC(=O)NNC(=O)c1cccc(Br)c1	103	16	7	58*	0	-5
SMILES	DSG3 Ab inh	Avidin bead fluor	GSH fluor	Arr AP2 block	Arr-AP2 CP1	GST-FITC bead
CCOC(=O)c1ccc(N=c2sc(C(=O)OC)cc(=O)n2C2CC2)cc1	95	22	17	106*	1	89*
O=C1CN(S(=O)(=O)c2cccc(Cl)c2Cl)CCN1	102	x	x	3	x	x
Oc1c(CN2CCCC(C(F)(F)F)C2)cc(Cl)c2ccccc12 (stereo not given)	106	x	x	13	x	x
CC1Cc2ccccc2N1C(=O)Cn1c(=O)oc2cc(S(=O)(=O)NC3CCCC3)ccc21 (stereo not given)	102	3	25	5	x	x
COc1ccc([N+](=O)[O-])cc1NCc1c(F)cccc1F	108	x	x	x	x	x
Cc1csc(NC(=O)c2cc3c(C)nn(Cc4ccccc4Cl)c3s2)n1	112	9	8	-5	x	x
O=C(COC(=O)c1c(F)cccc1Cl)NCC1CCCCC1	98	x	x	9	x	x
COc1ccc(Cl)cc1N(CC(=O)N/N=C/c1ccc(OC(C)C)cc1)S(=O)(=O)c1ccc(C)c([N+](=O)[O-])c1	91	12	5	-5	x	x
COc1ccc(NC(=O)CC(C)CC(=O)NCc2ccccc2)c(OC)c1 (stereo not given)	101	x	x	62*	0	0
CC(C)(C)c1ccccc1NC(=O)Cn1c(=O)cnc2ccccc21	119	16	9	x	x	x
Cc1cc2nc3ccc(N(C)C)cc3nc2cc1N	x	x	x	64*	44*	21
COc1ccc(-c2nnc(SCc3ccccc3F)o2)cc1OC	100	10	6	84*	22	x
O=C(CN1C(=O)COc2ccc(Cl)cc21)N1CCCCC1	x	x	x	55*	2	-6
O=C(Nc1ccccc1Cl)Nc1ccnn1C1CCN(C(=O)CCN2CCCO2)CC1	107	x	x	4	x	x
Cc1cc(C)c(OCC(=O)Nc2nc3ccccc3[nH]2)c(C)c1	106	24	12	56*	5	3
Cc1ccc(C(=O)NCCNS(=O)(=O)c2ccccc2)cn1	61	x	x	30	x	x
COc1ccc(OC)c(NC(=O)COC(=O)c2ccc(S(=O)(=O)N3CCCCC3)cc2)c1	102	x	x	x	x	x
Cc1ccc(-c2nnc(SCc3ccccc3F)o2)cc1	99	9	32	2	x	x
O=C(CSc1ccccc1)Nc1ccc2c(c1)C(=O)NC2=O	101	x	x	22	x	x
Cc1c(C)n(-c2ccccc2)c2ncnc(NCCN(C)C)c12	107	x	x	-8	x	x
CCOc1ccc(S(=O)(=O)NC(Cc2cnc[nH]2)C(=O)O)cc1 (stereo not given)	8.8*	13	15	-7	x	x
CC(=O)NC1C2CN3CCN(C2)CC1(Cc1ccccc1)C3 (stereo not given)	110	11	22	-7	x	x
CCOc1ncccc1C(=O)Nc1cccc(S(=O)(=O)N2CCCCC2)c1	u	x	x	19	-4	-1
COc1ccc(-n2c(SCC(=O)O)nc3sc4c(c3c2=O)CCCC4)cc1	79*	x	x	59*	-4	0
CN(Cc1ccc(F)cc1)C(=O)c1cc(S(=O)(=O)N2CCCCC2)ccc1N1CCOCC1	98	x	x	-2	x	x
CC(C)(C)NC(=O)CSc1nnc(-c2ccco2)n1Cc1ccco1	97	14	17	4	x	x
CCN(CC(=O)Nc1c(F)cccc1F)C(=O)/C=C/c1ccc2ccccc2n1	77*	x	x	60*	22	5
O=C(Nc1ccc(F)cc1)Nc1nnc(COc2ccccc2F)s1	86	9	10	106*	-8	34
CC(=O)NC(=S)Nc1ccc(NC(=S)NC(=O)/C=C/c2ccco2)cc1	x	7	x	27	x	x
